pIC50: −log10 of the molar value. Where only a bound is given, the exact number is not on record here.

The values below come from ChEMBL document CHEMBL1131156, “Studies on selectin blockers. 7. Structure-activity relationships of sialyl Lewis X mimetics based on modified Ser-Glu dipeptides” (J Med Chem, 1998).

One experiment addresses T1, L-selectin (Homo sapiens, UniProt P14151).
T1 sequence (P14151 whole entry): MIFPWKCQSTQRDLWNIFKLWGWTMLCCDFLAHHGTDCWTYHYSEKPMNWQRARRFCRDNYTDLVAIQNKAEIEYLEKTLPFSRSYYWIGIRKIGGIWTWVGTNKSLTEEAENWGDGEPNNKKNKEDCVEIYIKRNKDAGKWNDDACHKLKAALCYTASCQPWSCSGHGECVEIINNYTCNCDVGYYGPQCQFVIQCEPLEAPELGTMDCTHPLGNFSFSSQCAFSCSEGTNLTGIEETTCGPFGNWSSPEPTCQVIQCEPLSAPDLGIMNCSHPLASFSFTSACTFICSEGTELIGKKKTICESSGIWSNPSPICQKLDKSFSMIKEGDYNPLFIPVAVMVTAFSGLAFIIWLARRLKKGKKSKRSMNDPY
The experiment in a line: Inhibition of Selectin L binding. The essentials:
(§1)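 Wells coated with sLeX pentasaccharide ceramide analogue (100 pmol/well, dried from 1:1 methanol/water), blocked with 5% BSA-1 mM CaCl2/50 mM imidazole (pH 7.2) 1 h RT. Selectin-Ig fusion was precomplexed 30 min RT with biotinylated goat F(ab')2 anti-human IgG/streptavidin-alkaline phosphatase. Compounds (DMSO stock 10 mM; […]) were incubated with complex 30 min RT, then in wells 45 min at 37 °C. Detection used p-nitrophenyl phosphate in diethanolamine, pH 9.8.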

The target in experiment [1] is T2, P-selectin (Homo sapiens, UniProt P16109).
T2 sequence (P16109 whole entry): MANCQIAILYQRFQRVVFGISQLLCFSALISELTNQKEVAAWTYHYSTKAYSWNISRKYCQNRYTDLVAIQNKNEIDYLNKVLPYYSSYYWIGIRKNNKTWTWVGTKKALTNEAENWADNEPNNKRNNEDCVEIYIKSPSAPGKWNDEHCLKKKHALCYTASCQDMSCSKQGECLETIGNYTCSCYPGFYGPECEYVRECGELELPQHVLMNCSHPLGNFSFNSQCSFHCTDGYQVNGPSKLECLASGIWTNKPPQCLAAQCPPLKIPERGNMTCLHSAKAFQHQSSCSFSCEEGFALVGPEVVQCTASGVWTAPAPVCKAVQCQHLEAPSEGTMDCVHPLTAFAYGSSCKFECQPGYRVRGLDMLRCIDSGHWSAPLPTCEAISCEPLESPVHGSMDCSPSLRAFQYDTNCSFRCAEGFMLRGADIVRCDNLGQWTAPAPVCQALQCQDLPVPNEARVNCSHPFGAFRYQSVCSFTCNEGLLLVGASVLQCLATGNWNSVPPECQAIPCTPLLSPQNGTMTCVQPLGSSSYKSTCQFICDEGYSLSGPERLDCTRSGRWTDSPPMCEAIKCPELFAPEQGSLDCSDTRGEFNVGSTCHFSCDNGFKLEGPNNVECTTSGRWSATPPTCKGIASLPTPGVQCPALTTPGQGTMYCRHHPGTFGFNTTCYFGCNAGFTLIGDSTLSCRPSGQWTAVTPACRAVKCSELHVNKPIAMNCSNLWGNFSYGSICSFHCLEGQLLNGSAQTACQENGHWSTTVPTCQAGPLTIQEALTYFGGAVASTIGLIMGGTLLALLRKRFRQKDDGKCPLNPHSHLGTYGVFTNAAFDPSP
The experiment in a line: Inhibition of Selectin P binding. The essentials: as §1

The target in a further experiment is T3, E-selectin (Homo sapiens, UniProt P16581).
T3 sequence (P16581 whole entry): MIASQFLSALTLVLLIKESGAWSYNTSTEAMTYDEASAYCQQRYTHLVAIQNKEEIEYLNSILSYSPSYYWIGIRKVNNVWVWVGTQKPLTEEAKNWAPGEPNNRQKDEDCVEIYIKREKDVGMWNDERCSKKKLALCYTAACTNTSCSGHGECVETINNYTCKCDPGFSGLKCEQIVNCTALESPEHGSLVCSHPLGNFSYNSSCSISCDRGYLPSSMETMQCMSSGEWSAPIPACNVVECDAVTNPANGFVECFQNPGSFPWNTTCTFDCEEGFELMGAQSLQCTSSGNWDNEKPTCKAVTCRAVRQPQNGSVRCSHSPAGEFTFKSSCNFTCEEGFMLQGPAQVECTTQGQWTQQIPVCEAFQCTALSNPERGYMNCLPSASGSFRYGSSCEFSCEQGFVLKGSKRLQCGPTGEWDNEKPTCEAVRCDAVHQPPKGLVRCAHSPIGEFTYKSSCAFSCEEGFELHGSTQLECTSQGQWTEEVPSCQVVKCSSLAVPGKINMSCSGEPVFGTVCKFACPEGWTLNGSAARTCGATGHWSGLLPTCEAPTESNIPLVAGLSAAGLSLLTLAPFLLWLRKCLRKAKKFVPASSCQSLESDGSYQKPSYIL
The experiment can be described thus: Displacement of sialyl Lewis X (sLex) from selectin E.

Experiment [2] concerns the target T2, P-selectin. The experiment can be described thus: The compound was tested for the concentration to inhibit 50% of Selectin P by blocking its activity; range is 250-500.

Usually pIC50 stands for the IC50 on a negative log10 scale, so that one unit is a factor of ten. `CC(=O)N[C@H]1[C@H]([C@H](O)[C@H](O)CO)O[C@@](O[C@H]2[C@@H](O)[C@@H](CO)O[C@@H](O[C@@H]([C@H](O[C@@H]3O[C@@H](C)[C@@H](O)[C@@H](O)[C@@H]3O)[C@H](C=O)NC(C)=O)[C@H](O)CO)[C@@H]2O)(C(=O)O)C[C@@H]1O` [SIALYL LEWIS X]: the negative-log IC50 (pIC50) on L-selectin and at P-selectin [1] was less than 3.00 each time.

Regarding `CCCCCCCCCCCCCCC(CCCCCCCCCCCCCC)C(=O)N[C@H](COC1OC(C)C(O)C(O)C1O)C(=O)NC(CCC(=O)O)C(=O)OC` (stereo partly specified), the pIC50 on L-selectin is 5.62; at P-selectin [1] it was 5.80; at E-selectin it was less than 3.30.

For `CCCCCCCCCCCCCCC(CCCCCCCCCCCCCC)C(=O)N[C@H](COC1OC(C)C(O)C(O)C1O)C(=O)N[C@@H](CCC(=O)OC)C(=O)NC` (stereo partly specified), the values for the pIC50 on L-selectin, on P-selectin [1] and on E-selectin were less than 3.30, 4.43 and less than 3.30, respectively.

Take `CCCCCCCCCCCCCCCC(=O)N[C@H](COC1OC(C)C(O)C(O)C1O)C(=O)NC(CCC(=O)O)C(=O)NC` (stereo partly specified): the negative-log IC50 (pIC50) was 3.70 on L-selectin, less than 3.30 on E-selectin and 3.60 on P-selectin [2].

`CCCCCCCCCCCCCCC(CCCCCCCCCCCCCC)C(=O)N[C@H](CO[C@H]1O[C@@H](C)[C@@H](O)[C@H](O)[C@@H]1O)C(=O)N[C@H](CCC(=O)O)C(=O)NC`: the pIC50 at L-selectin is 6.15; at P-selectin [1] it was 6.52; at E-selectin, less than 3.00.

For the compound `CCCCCCCCCCCCCCC(CCCCCCCCCCCCCC)C(=O)N[C@@H](CO[C@H]1O[C@H](CO)[C@@H](O)[C@@H](O)[C@@H]1O)C(=O)N[C@H](CCC(=O)O)C(=O)NC` (stereo in doubt; 5c), the pIC50 is 5.38 at L-selectin, 6.17 on P-selectin [1] and less than 3.00 at E-selectin.

On to `CCCCCCCCCCCCCCC(CCCCCCCCCCCCCC)C(=O)N[C@H](CO[C@H]1O[C@@H](C)[C@@H](O)[C@H](O)[C@@H]1O)C(=O)N[C@@H](CCC(=O)O)C(=O)NC`, for which the pIC50 on L-selectin was 5.80; on P-selectin [1], 6.52; on E-selectin it was less than 4.00.

As for `CCCCCCCCCCCCCCC(CCCCCCCCCCCCCC)C(=O)N[C@H](CO[C@H]1O[C@H](CO)[C@@H](O)[C@@H](O)[C@@H]1O)C(=O)N[C@@H](CCC(=O)O)C(=O)NC`, the pIC50 on L-selectin was 5.40; on P-selectin [1], 6.35; on E-selectin it was 5.46.

With `CCCCCCCCCCCCCCC(CCCCCCCCCCCCCC)C(=O)N[C@H](COC1OC(C)C(O)C(O)C1O)C(=O)NC(CC(=O)O)C(=O)NC` (stereo partly specified), the pIC50 is 5.42 at L-selectin, 5.44 on P-selectin [1] and less than 3.30 at E-selectin.

For `CCCCCCCCCCCCCCC(CCCCCCCCCCCCCC)C(=O)N[C@@H](CO[C@H]1O[C@H](CO)[C@@H](O)[C@@H](O)[C@@H]1O)C(=O)N[C@H](CCC(=O)O)C(=O)NC` (stereo in doubt; 5b), the pIC50 is 5.51 on L-selectin, 6.38 at P-selectin [1] and 4.80 at E-selectin.

As for `CCCCCCCCCCCCCCC(CCCCCCCCCCCCCC)C(=O)N[C@@H](CO[C@H]1O[C@@H](C)[C@@H](O)[C@H](O)[C@@H]1O)C(=O)N[C@H](CCC(=O)O)C(=O)NC`, the pIC50 at L-selectin was 6.10; at P-selectin [1] it was 6.52; at E-selectin, less than 4.00.

As for `CCCCCCCCCCCC(CCCCCCCCCCC)C(=O)N[C@H](COC1OC(C)C(O)C(O)C1O)C(=O)NC(CCC(=O)O)C(=O)NC` (stereo partly specified), the figures for the pIC50 on L-selectin, on P-selectin [1] and on E-selectin were 4.92, 4.82 and 3.80, respectively.

Take `CCCCCCCCCCCCCCC(CCCCCCCCCCCCCC)C(=O)N[C@@H](CO[C@H]1O[C@@H](C)[C@@H](O)[C@H](O)[C@@H]1O)C(=O)N[C@@H](CCC(=O)O)C(=O)NC`: the pIC50 at L-selectin is 5.74; at P-selectin [1] it was 6.22; at E-selectin it was less than 3.00.

On to `CCCCCCCCCCCCCCC(CCCCCCCCCCCCCC)C(=O)N[C@@H](CO[C@H]1O[C@H](CO)[C@@H](O)[C@@H](O)[C@@H]1O)C(=O)N[C@H](CCC(=O)O)C(=O)NC` (stereo in doubt; 5d), for which the negative logarithm of the IC50 (pIC50) on L-selectin was 5.36; at P-selectin [1] it was 6.42; on E-selectin, less than 3.00.
